Converted amounts (≈) assume the structure as drawn. The source made the active and inactive calls. The calls are words filed in the database; no cut-off is given here.
Legend:
Mycobacterium kansasii [1] = experiment: Antimycobacterial activity against Mycobacterium kansasii CNCTC My 235/80 after 14 days; type: functional; conditions: CNCTC My 235/80, 336 h
In short: (§1)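 Microdilution in Šula's semisynthetic medium; compounds in DMSO at 32–0.03 µM. Inoculum from 1.0 McFarland suspension diluted 10-4. […] Isoniazid and rifampicin as reference drugs.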

Aspergillus fumigatus = experiment: Antifungal activity against Aspergillus fumigatus ATCC 204305 at highest concentration measured after 24 to 48 hrs by alamar blue dye based broth microdilution assay; type: functional, organism-based
[2] = target: T1, Decaprenylphosphoryl-beta-D-ribose oxidase (Mycobacterium smegmatis (strain ATCC 700084 / mc(2)155)) (UniProt A0R607); experiment: Inhibition of DprE1 in Mycolicibacterium smegmatis MC2 155 lysate assessed as reduction in epimerization of P[14C]RPP to DP[14C]A at 700 uM measured after 1.5 hrs in presence of NADH by TLC-based autoradiography; type: subcellular
T1 sequence (whole entry): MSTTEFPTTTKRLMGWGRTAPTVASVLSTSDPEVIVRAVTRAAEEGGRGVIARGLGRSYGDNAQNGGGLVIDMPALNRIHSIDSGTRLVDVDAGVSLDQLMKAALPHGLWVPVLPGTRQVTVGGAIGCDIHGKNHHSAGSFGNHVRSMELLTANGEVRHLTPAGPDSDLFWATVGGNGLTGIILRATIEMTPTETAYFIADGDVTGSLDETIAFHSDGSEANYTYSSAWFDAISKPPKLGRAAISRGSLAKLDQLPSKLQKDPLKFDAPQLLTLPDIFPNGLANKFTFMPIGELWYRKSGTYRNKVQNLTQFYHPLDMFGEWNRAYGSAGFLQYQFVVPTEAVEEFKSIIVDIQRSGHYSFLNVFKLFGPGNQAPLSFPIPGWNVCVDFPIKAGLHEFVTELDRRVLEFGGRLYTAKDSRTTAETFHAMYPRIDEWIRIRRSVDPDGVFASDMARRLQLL
In short: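 Cell-free DPA synthesis used a membrane/cell-envelope fraction (430 µg), spun at 100 000 × g, from sonicated M. smegmatis mc2155. The fraction was incubated 1.5 h with 15,000 dpm P[14C]RPP and NADH. BTZ was used at 70 µM and test compounds at 700 µM final, both added from DMSO stocks. Lipids were extracted, 25% was resolved by TLC, and autoradiography ran 8 days at -80 °C.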

Staphylococcus aureus [3] = experiment: Antibacterial activity against methicillin-resistant Staphylococcus aureus subsp. aureus ATCC 43300 CCM 4750 at highest concentration measured after 24 to 48 hrs by alamar blue dye based broth microdilution assay; type: functional, organism-based
[4] = test system: Trichophyton interdigitale; experiment: Antifungal activity against Trichophyton interdigitale ATCC 9533 CCM 8377 at highest concentration measured after 72 to 120 hrs by alamar blue dye based broth microdilution assay; type: functional
[5] = test system: Mycobacterium tuberculosis; experiment: Antimycobacterial activity against Mycobacterium tuberculosis H37Rv CNCTC My 331/88 after 14 days; type: functional; conditions: H37Rv CNCTC My 331/88, 336 h
In short: (§2)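 M. tuberculosis strains (H37Rv and clinical MDR/XDR isolates) tested by microdilution in Šula's semisynthetic medium. Compounds were dissolved in DMSO and tested at 32 to 0.03 µM in twofold steps. Inoculum was a 1.0 McFarland suspension diluted 10-3. Plates were incubated at 37 °C and read at 14 and 21 days.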

Candida parapsilosis = experiment: Antifungal activity against Candida parapsilosis ATCC 22019 CCM 8260 at highest concentration measured after 24 to 48 hrs by alamar blue dye based broth microdilution assay; type: functional, organism-based
Pseudomonas aeruginosa = experiment: Antibacterial activity against Pseudomonas aeruginosa ATCC 27853 CCM 3955 at highest concentration measured after 24 to 48 hrs by alamar blue dye based broth microdilution assay; type: functional, organism-based
Staphylococcus aureus [6] = experiment: Antibacterial activity against Staphylococcus aureus subsp. aureus ATCC 29213 CCM 4223 at highest concentration measured after 24 to 48 hrs by alamar blue dye based broth microdilution assay; type: functional, organism-based
Enterococcus faecalis = experiment: Antibacterial activity against Enterococcus faecalis ATCC 29212 CCM 4224 at highest concentration measured after 24 to 48 hrs by alamar blue dye based broth microdilution assay; type: functional, organism-based
Pichia kudriavzevii = experiment: Antifungal activity against Candida krusei ATCC 6258 CCM8271 at highest concentration measured after 24 to 48 hrs by alamar blue dye based broth microdilution assay; type: functional, organism-based
[7] = test system: Staphylococcus epidermidis; experiment: Antibacterial activity against Staphylococcus epidermidis at highest concentration measured after 24 to 48 hrs by alamar blue dye based broth microdilution assay; type: functional, organism-based
[8] = test system: Mycobacterium tuberculosis; experiment: Antimycobacterial activity against XDR Mycobacterium tuberculosis Praha 131 after 14 days; type: functional; conditions: Praha 131, 336 h; in short: as §2
Lichtheimia corymbifera = experiment: Antifungal activity against Lichtheimia corymbifera CCM 8077 at highest concentration measured after 24 to 48 hrs by alamar blue dye based broth microdilution assay; type: functional, organism-based
Mycobacterium kansasii [9] = experiment: Antimycobacterial activity against Mycobacterium kansasii CNCTC My 235/80 after 21 days; type: functional; conditions: CNCTC My 235/80, 504 h; in short: as §1
[10] = target: T2, Decaprenylphosphoryl-beta-D-ribose oxidase (Mycobacterium tuberculosis (strain ATCC 25618 / H37Rv)) (UniProt P9WJF1); experiment: Inhibition of DprE1 in Mycobacterium tuberculosis H37Rv assessed as accumulation of trehalose dimycolates at 10 times MIC measured after 24 hrs in presence of [14C]-acetate by TLC-based autoradiography
T2 sequence (whole entry): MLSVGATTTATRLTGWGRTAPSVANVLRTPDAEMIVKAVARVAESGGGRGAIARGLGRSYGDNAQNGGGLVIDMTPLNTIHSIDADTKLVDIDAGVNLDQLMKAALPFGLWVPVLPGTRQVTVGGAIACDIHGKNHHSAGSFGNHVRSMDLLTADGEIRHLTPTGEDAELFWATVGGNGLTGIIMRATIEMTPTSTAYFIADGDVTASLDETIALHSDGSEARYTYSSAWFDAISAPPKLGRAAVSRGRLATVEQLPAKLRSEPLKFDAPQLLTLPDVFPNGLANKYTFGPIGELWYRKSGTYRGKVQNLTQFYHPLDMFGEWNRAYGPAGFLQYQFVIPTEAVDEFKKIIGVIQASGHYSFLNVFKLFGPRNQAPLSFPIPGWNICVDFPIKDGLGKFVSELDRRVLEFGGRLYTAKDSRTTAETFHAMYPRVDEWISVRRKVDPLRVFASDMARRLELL
In short: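 M. tuberculosis H37Rv cultures were exposed to compound at final 10× or 100× MIC, or to DMSO, together with [14C]-acetate at 1 µCi/ml final. After 24 h, lipids were extracted in CHCl3/CH3OH (2:1) for 2 h at 65 °C and given two Folch washes. Extracts were run on TLC in CHCl3/CH3OH/H2O (20:4:0.5), then autoradiographed for 7 days at -80 °C.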

Mycobacterium avium = experiment: Antimycobacterial activity against Mycobacterium avium CNCTC My 330/88 after 21 days; type: functional; conditions: CNCTC My 330/88, 504 h
In short: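 M. avium was tested by microdilution in Šula's semisynthetic medium, with compounds dissolved in DMSO and serially diluted from 1000 down to 1. Inoculum was a 1.0 McFarland suspension diluted 10-5. Plates were incubated at 37 °C and read at 14 and 21 days. […] Isoniazid and rifampicin served as standards.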

Structure (SMILES): COc1ccc(CSc2nnc(-c3cc([N+](=O)[O-])cc(C(F)(F)F)c3)n2Cc2ccccc2)cc1
- MIC99 (Mycobacterium kansasii [1]): 0.5 µM (≈ 0.25 µg/mL)
- Activity (Aspergillus fumigatus): inactive
- DprE1 inhibition (active/not active) [2]: Active
- Activity (Staphylococcus aureus [3]): inactive
- Activity [4]: inactive
- MIC99 [5]: 0.5 µM (≈ 0.25 µg/mL)
- Activity (Candida parapsilosis): inactive
- Activity (Pseudomonas aeruginosa): inactive
- Activity (Staphylococcus aureus [6]): inactive
- Activity (Enterococcus faecalis): inactive
- Activity (Pichia kudriavzevii): inactive
- Activity [7]: inactive
- MIC99 [8]: 0.5 µM (≈ 0.25 µg/mL)
- Activity (Lichtheimia corymbifera): inactive
- MIC99 (Mycobacterium kansasii [9]): 0.5 µM (≈ 0.25 µg/mL)
- inhibition [10]: Active
- MIC99 (Mycobacterium avium): 250 µM (≈ 125 µg/mL)

Structure (SMILES): O=[N+]([O-])c1cc(-c2nnc(SCc3ccccc3)n2Cc2ccccc2)cc([N+](=O)[O-])c1
- MIC99 (Mycobacterium kansasii [1]): 0.03 µM (≈ 0.0134 µg/mL)
- Activity (Aspergillus fumigatus): inactive
- DprE1 inhibition (active/not active) [2]: Active
- Activity (Staphylococcus aureus [3]): inactive
- Activity [4]: inactive
- MIC99 [5]: 0.03 µM (≈ 0.0134 µg/mL)
- Activity (Candida parapsilosis): inactive
- Activity (Pseudomonas aeruginosa): inactive
- Activity (Staphylococcus aureus [6]): inactive
- Activity (Enterococcus faecalis): inactive
- Activity (Pichia kudriavzevii): inactive
- Activity [7]: inactive
- MIC99 [8]: 0.03 µM (≈ 0.0134 µg/mL)
- Activity (Lichtheimia corymbifera): inactive
- MIC99 (Mycobacterium kansasii [9]): 0.03 µM (≈ 0.0134 µg/mL)
- inhibition [10]: inactive
- MIC99 (Mycobacterium avium): 125 µM (≈ 55.9 µg/mL)

Structure (SMILES): COc1ccc(Cn2c(SCc3cc([N+](=O)[O-])cc([N+](=O)[O-])c3)nnc2-c2ccccc2)cc1
- MIC99 (Mycobacterium kansasii [1]): 2 µM (≈ 0.955 µg/mL)
- Activity (Aspergillus fumigatus): inactive
- DprE1 inhibition (active/not active) [2]: inactive
- Activity (Staphylococcus aureus [3]): inactive
- Activity [4]: inactive
- MIC99 [5]: 1 µM (≈ 0.478 µg/mL)
- Activity (Candida parapsilosis): inactive
- Activity (Pseudomonas aeruginosa): inactive
- Activity (Staphylococcus aureus [6]): inactive
- Activity (Enterococcus faecalis): inactive
- Activity (Pichia kudriavzevii): inactive
- Activity [7]: inactive
- MIC99 [8]: 2 µM (≈ 0.955 µg/mL)
- Activity (Lichtheimia corymbifera): inactive
- MIC99 (Mycobacterium kansasii [9]): 2 µM (≈ 0.955 µg/mL)
- inhibition [10]: inactive
- MIC99 (Mycobacterium avium): 250 µM (≈ 119 µg/mL)

Structure (SMILES): CCCCCCn1c(SCc2cc([N+](=O)[O-])cc([N+](=O)[O-])c2)nnc1-c1ccccc1
- MIC99 (Mycobacterium kansasii [1]): 1 µM (≈ 0.442 µg/mL)
- Activity (Aspergillus fumigatus): inactive
- DprE1 inhibition (active/not active) [2]: inactive
- Activity (Staphylococcus aureus [3]): inactive
- Activity [4]: inactive
- MIC99 [5]: 1 µM (≈ 0.442 µg/mL)
- Activity (Candida parapsilosis): inactive
- Activity (Pseudomonas aeruginosa): inactive
- Activity (Staphylococcus aureus [6]): inactive
- Activity (Enterococcus faecalis): inactive
- Activity (Pichia kudriavzevii): inactive
- Activity [7]: inactive
- MIC99 [8]: 2 µM (≈ 0.883 µg/mL)
- Activity (Lichtheimia corymbifera): inactive
- MIC99 (Mycobacterium kansasii [9]): 2 µM (≈ 0.883 µg/mL)
- inhibition [10]: inactive
- MIC99 (Mycobacterium avium): 250 µM (≈ 110 µg/mL)

Structure (SMILES): COc1ccc(CSc2nnc(-c3cc([N+](=O)[O-])cc([N+](=O)[O-])c3)n2Cc2ccccc2)cc1
- MIC99 (Mycobacterium kansasii [1]): 0.03 µM (≈ 0.0143 µg/mL)
- Activity (Aspergillus fumigatus): inactive
- DprE1 inhibition (active/not active) [2]: Active
- Activity (Staphylococcus aureus [3]): inactive
- Activity [4]: inactive
- MIC99 [5]: 0.03 µM (≈ 0.0143 µg/mL)
- Activity (Candida parapsilosis): inactive
- Activity (Pseudomonas aeruginosa): inactive
- Activity (Staphylococcus aureus [6]): inactive
- Activity (Enterococcus faecalis): inactive
- Activity (Pichia kudriavzevii): inactive
- Activity [7]: inactive
- MIC99 [8]: 0.03 µM (≈ 0.0143 µg/mL)
- Activity (Lichtheimia corymbifera): inactive
- MIC99 (Mycobacterium kansasii [9]): 0.03 µM (≈ 0.0143 µg/mL)
- inhibition [10]: inactive
- MIC99 (Mycobacterium avium): 62 µM (≈ 29.6 µg/mL)

Structure (SMILES): O=[N+]([O-])c1cc(-c2nnc(SCc3ccccc3)n2Cc2ccccc2)cc(C(F)(F)F)c1
- MIC99 (Mycobacterium kansasii [1]): 0.03 µM (≈ 0.0141 µg/mL)
- Activity (Aspergillus fumigatus): inactive
- DprE1 inhibition (active/not active) [2]: Active
- Activity (Staphylococcus aureus [3]): inactive
- Activity [4]: inactive
- MIC99 [5]: 0.03 µM (≈ 0.0141 µg/mL)
- Activity (Candida parapsilosis): inactive
- Activity (Pseudomonas aeruginosa): inactive
- Activity (Staphylococcus aureus [6]): inactive
- Activity (Enterococcus faecalis): inactive
- Activity (Pichia kudriavzevii): inactive
- Activity [7]: inactive
- MIC99 [8]: 0.06 µM (≈ 0.0282 µg/mL)
- Activity (Lichtheimia corymbifera): inactive
- MIC99 (Mycobacterium kansasii [9]): 0.03 µM (≈ 0.0141 µg/mL)
- inhibition [10]: Active
- MIC99 (Mycobacterium avium): 250 µM (≈ 118 µg/mL)
